Values joined by “and” are separate entries in the source; they are usually repeats but may differ in a detail not shown here. Identical values can stand only once. Active and inactive are the calls of the source.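 Rule for the calls: active = Chi band cutting by RecBCD reduced more than twofold versus the solvent-only control; inactive = reduction of twofold or less versus solvent-only control.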
biological target: RecBCD enzyme subunit RecC (Escherichia coli (strain K12)) + RecBCD enzyme subunit RecB (Escherichia coli (strain K12)) (UniProt P07648+P08394); experiment: RecBCD helicase and Chi cutting inhibitors, late-stage follow-up, counter-screen for AddAB inhibitor project, biochemical, radioactive gel readout, single concentration (AID 623937); conditions: purified RecBCD, 32P DNA gel autoradiography, at 50 µM
Sequence (P07648 whole entry, looked up, the tested form may be a part): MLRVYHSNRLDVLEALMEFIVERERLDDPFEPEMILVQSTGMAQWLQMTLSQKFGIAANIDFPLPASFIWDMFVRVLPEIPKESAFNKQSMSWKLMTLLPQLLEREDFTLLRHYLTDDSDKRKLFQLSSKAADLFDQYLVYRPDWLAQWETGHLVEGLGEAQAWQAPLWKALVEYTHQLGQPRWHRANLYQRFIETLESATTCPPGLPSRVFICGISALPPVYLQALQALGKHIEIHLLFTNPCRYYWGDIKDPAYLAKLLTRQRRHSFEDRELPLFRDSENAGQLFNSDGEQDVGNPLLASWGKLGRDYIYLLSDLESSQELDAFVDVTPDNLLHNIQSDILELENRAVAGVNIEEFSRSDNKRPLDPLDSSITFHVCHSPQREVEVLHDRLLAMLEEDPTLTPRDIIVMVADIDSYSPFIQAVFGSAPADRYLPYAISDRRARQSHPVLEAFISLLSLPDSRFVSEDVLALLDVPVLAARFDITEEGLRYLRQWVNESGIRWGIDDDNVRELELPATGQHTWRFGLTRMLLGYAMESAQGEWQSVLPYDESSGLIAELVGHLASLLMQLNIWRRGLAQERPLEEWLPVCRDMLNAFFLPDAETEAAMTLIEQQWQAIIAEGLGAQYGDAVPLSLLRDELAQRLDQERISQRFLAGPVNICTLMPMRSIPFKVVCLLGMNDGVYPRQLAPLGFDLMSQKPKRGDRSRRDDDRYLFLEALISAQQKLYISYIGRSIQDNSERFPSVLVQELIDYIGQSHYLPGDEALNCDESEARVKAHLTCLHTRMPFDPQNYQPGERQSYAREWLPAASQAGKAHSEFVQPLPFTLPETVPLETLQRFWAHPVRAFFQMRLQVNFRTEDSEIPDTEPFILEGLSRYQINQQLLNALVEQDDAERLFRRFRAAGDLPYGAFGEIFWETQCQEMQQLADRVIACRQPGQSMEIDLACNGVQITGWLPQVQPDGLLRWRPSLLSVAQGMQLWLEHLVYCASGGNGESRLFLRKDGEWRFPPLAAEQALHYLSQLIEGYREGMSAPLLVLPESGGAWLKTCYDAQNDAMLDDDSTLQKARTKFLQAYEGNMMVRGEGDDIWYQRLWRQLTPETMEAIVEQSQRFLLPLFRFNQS
Sequence (P08394 whole entry, looked up, the tested form may be a part): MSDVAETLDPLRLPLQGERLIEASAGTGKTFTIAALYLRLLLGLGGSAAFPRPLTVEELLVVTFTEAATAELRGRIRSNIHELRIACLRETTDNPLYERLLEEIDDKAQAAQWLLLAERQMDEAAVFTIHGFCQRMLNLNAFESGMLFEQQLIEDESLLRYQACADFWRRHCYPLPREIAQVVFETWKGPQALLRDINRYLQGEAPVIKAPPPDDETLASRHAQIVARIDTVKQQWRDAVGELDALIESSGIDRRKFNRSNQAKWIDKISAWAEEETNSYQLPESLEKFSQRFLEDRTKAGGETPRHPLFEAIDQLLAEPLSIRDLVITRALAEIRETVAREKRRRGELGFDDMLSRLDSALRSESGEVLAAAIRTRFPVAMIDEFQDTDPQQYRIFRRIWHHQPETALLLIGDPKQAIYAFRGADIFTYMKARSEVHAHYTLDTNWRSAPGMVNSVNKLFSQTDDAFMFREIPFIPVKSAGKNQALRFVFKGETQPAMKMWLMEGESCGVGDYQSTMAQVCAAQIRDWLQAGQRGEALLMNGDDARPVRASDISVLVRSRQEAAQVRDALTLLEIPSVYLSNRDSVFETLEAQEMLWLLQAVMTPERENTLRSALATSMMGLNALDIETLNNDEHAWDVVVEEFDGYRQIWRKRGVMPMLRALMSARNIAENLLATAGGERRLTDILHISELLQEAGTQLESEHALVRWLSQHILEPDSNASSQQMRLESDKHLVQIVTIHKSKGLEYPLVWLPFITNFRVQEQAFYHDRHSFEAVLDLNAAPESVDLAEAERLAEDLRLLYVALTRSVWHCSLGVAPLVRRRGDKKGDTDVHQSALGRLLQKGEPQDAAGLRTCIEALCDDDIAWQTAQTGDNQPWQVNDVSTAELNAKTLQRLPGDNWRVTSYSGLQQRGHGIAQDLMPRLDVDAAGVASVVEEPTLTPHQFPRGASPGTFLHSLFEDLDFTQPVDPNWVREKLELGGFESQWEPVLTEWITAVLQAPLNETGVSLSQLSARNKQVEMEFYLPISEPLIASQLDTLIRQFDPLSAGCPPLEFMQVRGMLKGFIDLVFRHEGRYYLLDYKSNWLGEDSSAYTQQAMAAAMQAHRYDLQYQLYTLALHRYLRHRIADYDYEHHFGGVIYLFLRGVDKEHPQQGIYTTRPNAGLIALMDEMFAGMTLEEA
Method in brief: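 Test system: Purified E. coli RecBCD helicase-nuclease enzyme | Amount: RecBCD enzyme at 0.15 nM | Read-out: Loss of 1.46 kb Chi-cut fragment relative to DMSO | Timing: Enzyme reaction for 1 min at 37 °C | Technique: Agarose gel separation of labeled DNA products | Medium: 5 mM ATP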

fold reduction of Chi cutting | SMILES
< 2 (inactive) | NC(=O)c1ccsc1NC(=O)COC(=O)c1ccc([N+](=O)[O-])o1
< 2 (inactive) | CCn1cc(C(=O)O)c(=O)c2cnc(N3CCN(C(=S)Nc4cccc(C(F)(F)F)c4)CC3)nc21
< 2 (inactive) | CCn1cc(C(=O)O)c(=O)c2cnc(N3CCN(C(=S)Nc4ccc5c(c4)OCO5)CC3)nc21
< 2 (inactive) | C=CCn1c(Sc2ncc([N+](=O)[O-])s2)n[nH]c1=O
> 2 | CCn1cc(C(=O)O)c(=O)c2cnc(N3CCN(C(=S)Nc4ccc5c(c4)OCCO5)CC3)nc21
> 2 | O=C(Nc1ncccn1)c1ccc([N+](=O)[O-])o1
< 2 (inactive) | CCn1cc(C(=O)O)c(=O)c2cnc(N3CCN(C(=S)NC(=O)c4ccco4)CC3)nc21
> 2 | CCn1cc(C(=O)O)c(=O)c2cnc(N3CCN(C(=S)NC4CC5CCC4C5)CC3)nc21 (stereo not drawn)
< 2 (inactive) | N#Cc1c(NC(=O)c2cnccn2)sc2c1CCCC2
< 2 (inactive) | Cc1sc(NC(=O)c2ccc(Br)o2)c(C#N)c1C
> 2 | CCn1cc(C(=O)O)c(=O)c2cnc(N3CCN(C(=S)NC(=O)c4cccc(C)c4)CC3)nc21
< 2 (inactive) | C=CCNC(=S)N1CCN(c2ncc3c(=O)c(C(=O)O)cn(CC)c3n2)CC1
< 2 (inactive) | O=C(Nc1ccc(N2CCOCC2)cc1)c1ccc([N+](=O)[O-])o1
< 2 (inactive) | N#Cc1c(NC(=O)c2ccc(-c3ccccc3[N+](=O)[O-])o2)sc2c1CCCC2
< 2 (inactive) | CCn1cc(C(=O)O)c(=O)c2cnc(N3CCN(C(=S)NC(C)c4ccccc4)CC3)nc21 (stereo not drawn)
< 2 (inactive) | CCn1cc(C(=O)O)c(=O)c2cnc(N3CCN(C(=S)NC(=O)c4ccccc4Cl)CC3)nc21
> 2 | N#Cc1c(NC(=O)c2ccccc2C(=O)O)sc2c1CCCC2
< 2 (inactive) | CCn1cc(C(=O)O)c(=O)c2cnc(N3CCN(C(=S)Nc4ccccc4C)CC3)nc21
< 2 (inactive) | Cc1ccc(C(=O)Nc2sc3c(c2C#N)CCC3)o1
> 2 | O=C(Nc1cccc(NC(=O)c2ccccc2Cl)c1)c1ccc([N+](=O)[O-])o1
< 2 (inactive) | O=C(NCc1cccnc1)c1ccc([N+](=O)[O-])o1
< 2 (inactive) | O=C(OCC(=O)c1cccs1)c1ccc([N+](=O)[O-])o1
< 2 (inactive) | CCn1cc(C(=O)O)c(=O)c2cnc(N3CCN(C(=S)Nc4ccc(Cl)cc4)CC3)nc21
< 2 (inactive) | CCn1cc(C(=O)O)c(=O)c2cnc(N3CCN(C(=S)Nc4ccccc4OC)CC3)nc21

fold reduction of Chi cutting | SMILES
< 2 (inactive) | N#Cc1c(NC(=O)c2ccco2)sc2c1CCC2
< 2 (inactive) | CCn1cc(C(=O)O)c(=O)c2cnc(N3CCN(C(=S)NC(=O)c4cccnc4)CC3)nc21
> 2 | CC1CCc2c(sc(NC(=O)c3ccc([N+](=O)[O-])o3)c2N)C1 (stereo not drawn)
< 2 (inactive) | CCn1cc(C(=O)O)c(=O)c2cnc(N3CCNCC3)nc21
> 2 | CCn1cc(C(=O)O)c(=O)c2cnc(N3CCN(C(=O)Nc4ccccc4)CC3)nc21
< 2 (inactive) | CCn1cc(C(=O)O)c(=O)c2cnc(N3CCN(C(=S)NCc4ccccc4)CC3)nc21
< 2 (inactive) | N#Cc1c(NC(=O)C2CC=CCC2C(=O)O)sc2c1CCC2 (stereo not drawn)
> 2 | CCn1cc(C(=O)O)c(=O)c2cnc(N3CCN(C(=S)Nc4ccc(F)cc4)CC3)nc21
< 2 (inactive) | CCn1cc(C(=O)O)c(=O)c2cnc(N3CCN(C(=S)Nc4ccccc4F)CC3)nc21
> 2 | N#Cc1c(NC(=O)c2cccc(F)c2)sc2c1CCCC2
> 2 | Cc1ccc2nc(/C(C#N)=C\c3ccc([N+](=O)[O-])o3)[nH]c2c1
< 2 (inactive) | CC(=O)Nc1ccc2nc(NC(=O)c3ccc([N+](=O)[O-])o3)sc2c1
< 2 (inactive) | N#Cc1c(NC(=O)c2ccccc2)sc2c1CCC2
> 2 | CCn1cc(C(=O)O)c(=O)c2cnc(N3CCN(C(=S)Nc4ccccc4)CC3)nc21
> 2 | Nc1c(NC(=O)c2ccc([N+](=O)[O-])o2)sc2c1CCCC2
< 2 (inactive) | CC1CCc2c(sc(NC(=O)c3ccc([N+](=O)[O-])o3)c2C#N)C1 (stereo not drawn)
< 2 (inactive) | Cc1cccnc1NC(=O)c1ccc([N+](=O)[O-])o1
> 2 | CCn1cc(C(=O)O)c(=O)c2cnc(N3CCN(C(=S)Nc4ccccc4Cl)CC3)nc21
< 2 (inactive) | CCn1cc(C(=O)O)c(=O)c2cnc(N3CCN(C(=S)NC)CC3)nc21
> 2 and < 2 (inactive) | CCn1cc(C(=O)O)c(=O)c2cnc(N3CCN(C(=S)Nc4ccccc4C(F)(F)F)CC3)nc21
> 2 | N#Cc1c(NC(=O)c2ccc([N+](=O)[O-])o2)sc2c1CCC2
< 2 (inactive) | CC1(C)Cc2c(sc(NC(=O)c3ccco3)c2C#N)CO1
< 2 (inactive) | Cc1ccc(C(=O)Nc2sc3c(c2C#N)CCCCC3)o1
< 2 (inactive) | N#Cc1c(NC(=O)c2ccc([N+](=O)[O-])o2)sc2c1CCCC2

Source: PubChem BioAssay AID623937 (The Scripps Research Institute Molecular Screening Center, 2012)
